How the values were obtained:
Steryl-sulfatase [1] = target: T1, Steryl-sulfatase (Homo sapiens, UniProt P08842)
T1 sequence (P08842 whole entry): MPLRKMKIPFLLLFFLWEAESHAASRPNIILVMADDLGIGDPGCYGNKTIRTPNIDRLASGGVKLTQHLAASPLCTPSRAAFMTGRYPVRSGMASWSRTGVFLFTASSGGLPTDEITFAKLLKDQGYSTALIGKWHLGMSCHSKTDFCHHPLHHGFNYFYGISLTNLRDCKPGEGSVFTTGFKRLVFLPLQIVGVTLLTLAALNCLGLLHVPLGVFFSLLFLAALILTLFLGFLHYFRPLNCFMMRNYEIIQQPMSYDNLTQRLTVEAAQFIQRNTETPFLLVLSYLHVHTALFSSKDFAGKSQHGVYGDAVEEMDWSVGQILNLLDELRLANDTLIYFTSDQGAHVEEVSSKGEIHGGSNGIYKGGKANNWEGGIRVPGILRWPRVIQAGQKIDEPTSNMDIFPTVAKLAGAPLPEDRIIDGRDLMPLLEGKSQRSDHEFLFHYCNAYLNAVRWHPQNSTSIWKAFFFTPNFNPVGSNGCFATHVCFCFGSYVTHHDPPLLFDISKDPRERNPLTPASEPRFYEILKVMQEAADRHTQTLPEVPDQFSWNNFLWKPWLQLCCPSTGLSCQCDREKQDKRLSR

Steryl-sulfatase [2] = target: T1, Steryl-sulfatase; test: Inhibition of steroid sulfatase in human MCF7 cells using [3H]E1S as substrate after 20 hrs by scintillation spectrometry; format: cell-based
Outline: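 Intact MCF-7 monolayers incubated 20 h at 37 °C with [3H]E1S (5 pmol, 7 × 10^5 dpm) in serum-free minimal essential medium, with or without inhibitor (0.1–10 range). Estrone product separated from E1S by toluene partition; [14C]estrone corrected procedural losses. 3H/14C counted by scintillation; E1S hydrolysed calculated from 3H counts and substrate specific activity; IC50 derived.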

[3] = target: T2, Steryl-sulfatase (Homo sapiens) (UniProt P08842); test: Inhibition of steroid sulfatase in human MCF7 cells using [3H]E1S as substrate at 10 uM after 20 hrs by scintillation spectrometry; format: cell-based
T2 sequence (whole entry): T1 sequence (P08842 whole entry)
Outline: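 Intact MCF-7 monolayers exposed to inhibitor with [3H]E1S (5 pmol, 60 Ci/mmol) in serum-free minimal essential medium, 20 h at 37 °C. Product estrone split from E1S by toluene partition, with [14C]estrone as recovery marker. 3H and 14C counted by scintillation. E1S hydrolysed calculated from 3H counts, corrected for volumes and 14C recovery, and from substrate specific activity.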

[4] = target: T2, Steryl-sulfatase (Homo sapiens); conditions: MCF7, 0.01 uM
Rattus norvegicus [5] = test: Inhibition of steroid sulfatase in rat liver at 10 mg/kg, sc administered as single dose measured up to 7 days; format: functional; conditions: 168 h, route subcutaneous
Rattus norvegicus [6] = test: Inhibition of steroid sulfatase in rat liver at 10 mg/kg, sc; format: functional; conditions: route subcutaneous
Rattus norvegicus [7] = test: Inhibition of steroid sulfatase in rat liver at 10 mg/kg, po administered as single dose measured up to 7 days; format: functional; conditions: 168 h
Rattus norvegicus [8] = test: Inhibition of steroid sulfatase in rat liver at 10 mg/kg, po; format: functional

| Structure (SMILES) | IC50 (Steryl-sulfatase [1]) [nM] | IC50 (Steryl-sulfatase [2]) [nM] | further results |
| --- | --- | --- | --- |
| C[C@]12CC[C@@H]3c4ccc(OS(N)(=O)=O)c([N+](=O)[O-])c4CC[C@H]3[C@@H]1CCC2=O | 0.8 | 0.01 |  |
| C=CCc1cc2c(c(CC=C)c1OS(N)(=O)=O)CC[C@@H]1[C@@H]2CC[C@]2(C)C(=O)CC[C@@H]12 | > 10000 |  | inhibition [3]: < 10% |
| C=CCc1cc2c(cc1OS(N)(=O)=O)CC[C@@H]1[C@@H]2CC[C@]2(C)C(=O)CC[C@@H]12 | 2500 | 37 |  |
| C[C@]12CC[C@@H]3c4cc(C#N)c(OS(N)(=O)=O)cc4CC[C@H]3[C@@H]1CCC2=O | 5.2 | 1.2 |  |
| CCCc1cc2c(cc1OS(N)(=O)=O)CC[C@@H]1[C@@H]2CC[C@]2(C)C(=O)CC[C@@H]12 | 2900 | 236 |  |
| CCc1cc2c(cc1OS(N)(=O)=O)CC[C@@H]1[C@@H]2CC[C@]2(C)C(=O)CC[C@@H]12 | 820 |  |  |
| CCCc1cc2c(c(CCC)c1OS(N)(=O)=O)CC[C@@H]1[C@@H]2CC[C@]2(C)C(=O)CC[C@@H]12 | > 10000 |  | inhibition [3]: < 10% |
| CN1c2cc3c(cc2OS1(=O)=O)CC[C@@H]1[C@@H]3CC[C@]2(C)C(=O)CC[C@@H]12 | > 10000 |  |  |
| C[C@]12CC[C@@H]3c4ccc5c(c4CC[C@H]3[C@@H]1CCC2=O)NS(=O)(=O)O5 | > 10000 |  |  |
| C[C@]12CC[C@@H]3c4cc5c(cc4CC[C@H]3[C@@H]1CCC2=O)OS(=O)(=O)N5 | > 10000 |  |  |
| C[C@@]12CCC[C@H]1[C@@H]1CCc3cc(OS(N)(=O)=O)ccc3[C@H]1CC2 | 199 |  | inhibition [4]: 97% |
| C[C@]12CC[C@@H]3c4cc(Cl)c(OS(N)(=O)=O)cc4CC[C@H]3[C@@H]1CCC2=O | 3.4 | 0.44 |  |
| CCCc1c(OS(N)(=O)=O)ccc2c1CC[C@@H]1[C@@H]2CC[C@]2(C)C(=O)CC[C@@H]12 | > 10000 |  | inhibition [3]: < 10% |
| C[C@]12CC[C@@H]3c4cc(I)c(OS(N)(=O)=O)cc4CC[C@H]3[C@@H]1CCC2=O |  | 0.81 |  |
| Cc1cc2c(cc1OS(N)(=O)=O)CC[C@@H]1[C@@H]2CC[C@]2(C)C(=O)CC[C@@H]12 | > 10000 |  |  |
| C[C@]12CC[C@@H]3c4cc(F)c(OS(N)(=O)=O)cc4CC[C@H]3[C@@H]1CCC2=O | 5.6 | 0.62 |  |
| C[C@]12CC[C@@H]3c4cc([N+](=O)[O-])c(OS(N)(=O)=O)cc4CC[C@H]3[C@@H]1CCC2=O | 70 | 8.3 |  |
| C[C@]12CC[C@@H]3c4ccc(OS(N)(=O)=O)cc4CC[C@H]3[C@@H]1CCC2=O [EMATE] | 18 | 0.83 | inhibition in vivo at 10 mg/kg (Rattus norvegicus [5]): > 95%; inhibition in vivo at 10 mg/kg (Rattus norvegicus [6]): 99%; inhibition in vivo at 10 mg/kg (Rattus norvegicus [7]): > 95%; inhibition in vivo at 10 mg/kg (Rattus norvegicus [8]): 99% |
| C[C@]12CC[C@@H]3c4ccc(OS(N)(=O)=O)c(Br)c4CC[C@H]3[C@@H]1CCC2=O | 1200 | 42 |  |
| C[C@]12CC[C@@H]3c4cc(C(F)F)c(OS(N)(=O)=O)cc4CC[C@H]3[C@@H]1CCC2=O | 0.1 |  |  |
| C[C@]12CC[C@@H]3c4cc(Br)c(OS(N)(=O)=O)cc4CC[C@H]3[C@@H]1CCC2=O |  | 0.11 |  |

— ChEMBL document CHEMBL2010652, “Synthesis and evaluation of analogues of estrone-3-O-sulfamate as potent steroid sulfatase inhibitors” (Bioorg Med Chem, 2012)
